Laboratory results from ChEMBL document CHEMBL4270633, “Discovery of novel vinyl sulfone derivatives as anti-tumor agents with microtubule polymerization inhibitory and vascular disrupting activities” (Eur J Med Chem, 2018).
Calls of active or inactive are those of the source. No cut-off for these calls is given here.

Key:
K562 [1] = assay: Antiproliferative activity against human K562 cells after 72 hrs by MTT assay; format: functional, cell-based; conditions: K562, 72 h
Summary of the method: (§1)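 Cells seeded and held 24 h at 37 °C, 5% CO2, then exposed to a concentration series in medium with 0.1% DMSO for 72 h. MTT (5 mg/mL in PBS) added for 4 h and OD read at 490 nm. IC50 taken from dose-response curves; mean ± SD of at least three independent experiments.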

HepG2 = assay: Antiproliferative activity against human HepG2 cells after 72 hrs by MTT assay; format: functional, cell-based; conditions: HepG2, 72 h; summary of the method: as §1
A549 = assay: Antiproliferative activity against human A549 cells after 72 hrs by MTT assay; format: functional, cell-based; conditions: A549, 72 h; summary of the method: as §1
K562 [2] = assay: Antiproliferative activity against human K562 cells at 1 uM after 72 hrs by MTT assay; format: functional, cell-based
K562 [3] = assay: Antiproliferative activity against human K562 cells at 0.1 uM after 72 hrs by MTT assay relative to control; format: functional
[4] = Inhibition of porcine brain tubulin polymerization after 30 mins by spectrophotometric method; parameters: species or system Sus scrofa
Summary of the method: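 Purified tubulin (2 mg/mL) in PEM buffer (80 mM PIPES pH 6.9, 0.5 mM EGTA, 2 mM MgCl2, 15% glycerol), preincubated on ice with compound or DMSO vehicle, then GTP added. Absorbance at 340 nm followed at 37 °C for 30 min. IC50 derived from area under the polymerization curve.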

SMILES	IC50 (K562 [1])	IC50 (HepG2)	IC50 (A549)	IC50 [4]	Activity (K562 [2])	Activity (K562 [3])
COc1ccc(/C=C/S(=O)(=O)c2cc(OC)c(OC)c(OC)c2)cc1	–	–	–	–	Active	Active
COc1cc(S(=O)(=O)/C=C/c2ccc(C)cc2)cc(OC)c1OC	–	–	–	–	Active	Active
COc1cc(S(=O)(=O)/C=C/c2ccc(O)cc2)cc(OC)c1OC	–	–	–	–	Active	Active
COc1cc(/C=C/S(=O)(=O)c2cc(OC)c(OC)c(OC)c2)cc(OC)c1OC	–	–	–	–	Active	Active
COc1ccc(/C=C/S(=O)(=O)c2cc(OC)c(OC)c(OC)c2)cc1F	–	–	–	–	Active	Active
COc1cc(S(=O)(=O)/C=C/c2ccccc2)cc(OC)c1OC	–	–	–	–	Active	Active

Now from value to compound, other results behind:

IC50 (K562 [1])	IC50 (HepG2)	IC50 (A549)	IC50 [4]	SMILES	Activity (K562 [2])	Activity (K562 [3])
473 nM	591 nM	1310 nM	–	COc1ccc(/C=C(\F)S(=O)(=O)c2cc(OC)c(OC)c(OC)c2)cc1O	–	–
> 1000 nM	> 1000 nM	> 5000 nM	–	COc1ccc(/C=C(\C#N)[S+]([O-])c2cc(OC)c(OC)c(OC)c2)cc1O (stereo unspecified)	–	–
> 1000 nM	> 1000 nM	> 5000 nM	–	COc1ccc(/C=C(\C#N)S(=O)(=O)c2cc(OC)c(OC)c(OC)c2)cc1O	–	–
60 nM	102 nM	387 nM	3690 nM	COc1ccc(/C=C/C(=O)c2cc(OC)c(OC)c(OC)c2)cc1O	–	–
190 nM	599 nM	2880 nM	–	CO/C(=C\c1ccc(OC)c(O)c1)S(=O)(=O)c1cc(OC)c(OC)c(OC)c1	–	–
> 1000 nM	> 1000 nM	> 5000 nM	–	COc1ccc(/C=C(\C)[S+]([O-])c2cc(OC)c(OC)c(OC)c2)cc1O (stereo unspecified)	–	–
